Source: PMC3655773 (Acta pharmaceutica Sinica. B, 2012)
Several values for one entry are separate records, joined by “and”; a condition that tells them apart may be missing. Equal values may be shown once. Read-outs that look alike come from different tables or passages of the source.

Assays:
in vitro = conditions: Sprague-Dawley, rat, microsomes, pH 7.4
[1] = cited from earlier work
[2] = Pharmacokinetic assay in rat; conditions: male SD rats; for F (oral bioavailability): i.g. 20 mg/kg vs 3 i.v. 2 mg/kg, dose-normalized AUC(0-t)
[3] = rat, microsomes
[4] = In vitro metabolic stability in SD rat liver microsomes; conditions: 1 μM, NADPH; for k obs (degradation rate constant): SD rat liver microsomes 0.1 mg/mL, parent compound 3 measured; for T1/2: apparent in vitro half-life; for T1/2 / CLint: SD rat liver microsomes; for CLint: intrinsic clearance
HIV-1 = conditions: previous studies, cited from earlier work; for EC50: anti-HIV potency; for TI: therapeutic index
[5] = cited from earlier work; remark: listed apart in the source
[6] = Water solubility analysis; format: physicochemical; conditions: pH 7.4, room temperature
In short: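 Excess test compound in water buffered to pH 7.4 with K2HPO4 phosphate, sonicated with stirring for 1 h at room temperature, then filtered. Supernatant analysed by HPLC on a C18 column (70% MeCN/30% water, 1.0 mL/min, UV 320 nm). Saturated concentration taken from peak area against a five-point (five-fold step) standard curve in MeCN, diluted from an acetonitrile stock.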

[7] = i.g. 20 mg/kg in 10% PEG400, parent 3 measured
[8] = i.g. 20 mg/kg in 10% PEG400, plasma parent compound 3 measured

Row | CL [2, 7] [mL/min/kg] | Cmax [2, 7] [ng/mL] | MRT(0-t) [2, 7] [min] | Tmax [2, 7] [min] | Vd [2, 7] [L/kg] | AUC(0-t) [2, 8] [ng·L/mL] | F (oral bioavailability) [2] | CLint [3] [µL/min/mg] | T1/2 [3] [min] | Compound | k obs (degradation rate constant) [4] | T1/2 [4] [min] | CLint [4] [µL/min/mg] | also measured
1 | – | – | – | – | – | – | – | – | – | CC(C)NCC(O)COc1cccc2ccccc12 (stereo not shown) [PRO, propranolol] | – | – | – | half-life at 1 μM (in vitro): 20.7 min; T1/2 in vivo [1]: a Reference compounds: propranolol (moderate metabolism in vivo with T1/2 of 3–5 h).
2 | 0.567 ± 0.067 | 398.5 ± 29.00 | 91.02 ± 12.4 | 30 | 0.102 ± 0.011 | 588.9 ± 72.06 | 12.4% | 270 | 25.93 | Cc1c(COC(=O)CCC(=O)O)c(=O)oc2c3c(ccc12)OC(C)(C)[C@H](OC(=O)[C@@]12CC[C@@](C)(C(=O)O1)C2(C)C)[C@@H]3OC(=O)[C@@]12CC[C@@](C)(C(=O)O1)C2(C)C (relative stereo) [Compound 8, 4-Oxo-4-[(3′,4′-di-0-(S)-camphanoyl-4-methyl-(+)-cis-kellactone-3-yl)methoxy]butanok acid] | – | – | – | AUC ([2]; i.g. 20 mg/kg): 588.9 ng·h/mL
3 | – | – | – | – | – | – | – | – | – | Cc1c(COC(=O)C(N)C(C)C)c(=O)oc2c3c(ccc12)OC(C)(C)[C@H](OC(=O)[C@@]12CCC(C)(C(=O)O1)C2(C)C)[C@@H]3OC(=O)[C@@]12CCC(C)(C(=O)O1)C2(C)C (relative stereo) [Compound 11, [3′,4′-Di-O-(S)-camphanoyl-4-methyl-(+)-cis-kellactone-3-yl]methyl 2-amino-3-methyl-butanoate] | 0.023 | 30.09 | 230 | –
4 | 0.667 ± 0.167 | 191.1 ± 2.48 | 128.2 ± 7.38 | 45 | 0.123 ± 0.058 | 477.8 ± 128.7 | 9.8% | 260 | 26.54 | Cc1c(COC(=O)CN)c(=O)oc2c3c(ccc12)OC(C)(C)[C@H](OC(=O)[C@@]12CCC(C)(C(=O)O1)C2(C)C)[C@@H]3OC(=O)[C@@]12CCC(C)(C(=O)O1)C2(C)C.Cl (relative stereo) [Compound 13, [3′,4′-Di-O-(S)-camphanoyl-4-methyl-(+)-cis-kellactone-3-yl]methyl 2-aminoacetate hydrochloride salt] | – | – | – | –
5 | 1.7 ± 0.333 | 80.9 ± 18.80 | 159.5 ± 40.9 | 22.8 | 0.669 ± 0.422 | 157.9 ± 42.94 | 3.3% | 200 | 35.27 | Cc1c(COC(=O)CCC(=O)O)c(=O)oc2c3c(ccc12)OC(C)(C)[C@H](OC(=O)[C@@]12CC[C@@](C)(C(=O)O1)C2(C)C)[C@@H]3OC(=O)[C@@]12CC[C@@](C)(C(=O)O1)C2(C)C (relative stereo) [Compound 6, 4-Oxo-4-[(3′,4′-di-0-(S)-camphanoyl-4-methyl-(+)-cis-kellactone-3-yl)methoxy]butanok acid] | – | – | – | AUC ([2]; i.g. 20 mg/kg): 157.9 ng·h/mL
6 | – | – | – | – | – | – | – | – | – | Cc1cc(=O)oc2c3c(ccc12)OC(C)(C)[C@H](OC(=O)C12CCC(C)(C(=O)O1)C2(C)C)[C@@H]3OC(=O)C12CCC(C)(C(=O)O1)C2(C)C (stereo partly shown) [Compound 2, 4-methyl-DCK] | – | – | – | EC50 (HIV-1): 1.5 nM; TI (HIV-1): 15,733; bioavailability ([5]; rat, in vivo): poor bioavailability
7 | 0.267 ± 0.12 | 621.5 ± 79.67 | 107.6 ± 10.9 | 45 | 0.045 ± 0.017 | 1296.5 ± 437.6 | 26% and 25.7% | 140 | 49.26 | Cc1c(COC(=O)C(C)N)c(=O)oc2c3c(ccc12)OC(C)(C)[C@H](OC(=O)[C@@]12CCC(C)(C(=O)O1)C2(C)C)[C@@H]3OC(=O)[C@@]12CCC(C)(C(=O)O1)C2(C)C (relative stereo) [Compound 10, [3′,4′-Di-O-(S)-camphanoyl-4-methyl-(+)-cis-kellactone-3-yl]methyl 2-aminopropanoate] | – | – | – | Water solubility [6]: 18 µg/mL; systemic clearance (CL) ([2]; i.g. 20 mg/kg): 16 mL/min/kg
8 | 0.617 ± 0.017 | 163.6 ± 13.56 | 214.9 ± 18.4 | 15 | 0.467 ± 0.063 | 384.1 ± 6.21 | 7.5% | 1780 | 3.90 | Cc1c(COC(=O)CN)c(=O)oc2c3c(ccc12)OC(C)(C)[C@H](OC(=O)[C@@]12CCC(C)(C(=O)O1)C2(C)C)[C@@H]3OC(=O)[C@@]12CCC(C)(C(=O)O1)C2(C)C (relative stereo) [Compound 9, [3′,4′-Di-O-(S)-camphanoyl-4-methyl-(+)-cis-kellactone-3-yl]methyl 2-aminoacetate] | – | – | – | –

Row | Compound | CL [2, 7] [mL/min/kg] | Cmax [2, 7] [ng/mL] | MRT(0-t) [2, 7] [min] | Tmax [2, 7] [min] | Vd [2, 7] [L/kg] | AUC(0-t) [2, 8] [ng·L/mL] | F (oral bioavailability) [2] | CLint [3] [µL/min/mg] | T1/2 [3] [min] | k obs (degradation rate constant) [4] | T1/2 [4] [min] | CLint [4] [µL/min/mg] | also measured
9 | Cc1c(COC(=O)C(N)CC(C)C)c(=O)oc2c3c(ccc12)OC(C)(C)[C@H](OC(=O)[C@@]12CCC(C)(C(=O)O1)C2(C)C)[C@@H]3OC(=O)[C@@]12CCC(C)(C(=O)O1)C2(C)C (relative stereo) [Compound 12, [3′,4′-Di-O-(S) -camphanoyl-4-methyl-(+)-cis-kellactone-3-yl]methyl 2-amino-4-methyl-pentanoate] | 0.433 ± 0.083 | 529.0 ± 192.9 | 77.16 ± 5.1 | 30 | 0.049 ± 0.020 | 775.6 ± 162.9 | 15.8% | – | – | 0.023 | 30.77 | 230 | –
10 | Cc1c(CO)c(=O)oc2c3c(ccc12)OC(C)(C)[C@H](OC(=O)C12CCC(C)(C(=O)O1)C2(C)C)[C@@H]3OC(=O)C12CCC(C)(C(=O)O1)C2(C)C (stereo partly shown) [Compound 3, 3-hydroxymethyl-4-methyl-DCK] | 0.333 ± 0.083 | 530.7 ± 120.8 | 119 ± 28.7 | 34.8 | 0.079 ± 0.039 | 966.3 ± 219.7 | 17.3% | – | – | 0.039 | 17.92 | 390 | EC50 (HIV-1): 4 nM; TI (HIV-1): 6225; Water solubility [6]: 8.4 µg/mL; bioavailability (F) ([5]; in rat, previous studies): 15%; AUC(0-t) ([2]; i.v. 2 mg/kg in 10% PEG400): 558.4 ± 8.71 ng·L/mL; CL ([2]; i.v. 2 mg/kg in 10% PEG400): 0.05 ± 0.0017 mL/min/kg; MRT(0-t) ([2]; i.v. 2 mg/kg in 10% PEG400): 74.1 ± 10.1 min; Vd ([2]; i.v. 2 mg/kg in 10% PEG400): 0.008 ± 0.002 L/kg
